Results: ChEMBL document CHEMBL1152968, “Phenylethanoid and lignan glycosides from polar extracts of Lantana, a genus of verbenaceous plants widely used in traditional herbal therapies” (J Nat Prod, 2009)
Active and inactive are the calls of the source.

Legend:
Format in all cases: functional, cell-based
[1] = system: NCI-H929; experiment: Cytotoxicity against human NCI-H929 cells at 10 uM after 48 hrs by fluorescent microplate assay
Method in brief: (§1)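 Cells were seeded in 96-well plates in RPMI 1640 with 10% fetal calf serum and 10 units/mL penicillin-streptomycin. They were then cultured 24 h at 37 °C in humidified 5% CO2 before treatment. Compounds were added dissolved in DMSO, and the read-out was cell viability.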

[2] = system: K562; experiment: Cytotoxicity against human K562 cells at 10 uM after 48 hrs by fluorescent microplate assay; method in brief: as §1
[3] = system: U-937; experiment: Cytotoxicity against human U937 cells at 10 uM after 48 hrs by fluorescent microplate assay; method in brief: as §1
[4] = system: HL-60; experiment: Cytotoxicity against human HL60 cells at 10 uM after 48 hrs by fluorescent microplate assay; method in brief: as §1
[5] = system: CCRF-CEM; experiment: Cytotoxicity against human CEM cells at 10 uM after 48 hrs by fluorescent microplate assay; method in brief: as §1
[6] = system: U-266; experiment: Cytotoxicity against human U266 cells at 10 uM after 48 hrs by fluorescent microplate assay; method in brief: as §1
[7] = system: KG-1; experiment: Cytotoxicity against human KG1 cells at 10 uM after 48 hrs by fluorescent microplate assay; method in brief: as §1
[8] = system: Jurkat; experiment: Cytotoxicity against human Jurkat cells at 10 uM after 48 hrs by fluorescent microplate assay; method in brief: as §1

Measured: Activity

O=C(/C=C/c1ccc(O)c(O)c1)O[C@H]1[C@H](O[C@@H]2OC[C@](O)(CO)[C@H]2O)[C@@H](O)[C@H](OCCc2ccc(O)c(O)c2)O[C@@H]1CO[C@@H]1OC[C@H](O[C@@H]2OC[C@](O)(CO)[C@H]2O)[C@H](O)[C@H]1O
inactive: all assays above

COc1cc([C@H]2Oc3c(OC)cc([C@H](O)[C@H](O)CO[C@@H]4O[C@H](CO)[C@@H](O)[C@H](O)[C@H]4O)cc3[C@@H]2CO)ccc1O
inactive: all assays above
